Published values collected from several papers.
Lines come from different studies, so protocols differ. In brackets after ≈: the same amount, converted by molar mass.

| Structure (SMILES) | test | test system | conditions | endpoint | result |
| --- | --- | --- | --- | --- | --- |
| N#Cc1ccc(C[C@H](Nc2c(Nc3ccc(Br)cc3)c(=O)c2=O)C(=O)N2CCc3ccccc32)cc1 | – | aqueous buffer | 2 h, pH 7.4, 37 °C | kinetic solubility | 9.2 µM (≈ 4.98 µg/mL) |
| Clc1ccc(Nc2ncnc3ccc(-c4cccc(N5CCOCC5)c4)cc23)cc1 | – | aqueous buffer | pH 7.4, 25 °C | thermodynamic solubility | < 0.4 µM |
| N#Cc1ccc(C[C@H](Nc2c(Nc3ccc(F)cc3)c(=O)c2=O)C(=O)N2CCc3ccccc32)cc1 | – | aqueous buffer | 2 h, pH 7.4, 37 °C | kinetic solubility | 11.8 µM (≈ 5.67 µg/mL) |
| CCCCCCCCCCCCCCCC(=O)NCCOC(=O)C[C@@H](CN)CC(C)C | – | water | 12 h, 37 °C | thermodynamic solubility | 3460 µg/mL |
| O=C(Nc1ccc(OC(F)(F)F)cc1)N[C@H]1CC[C@H](Oc2ccc(C(=O)O)cc2)CC1 | – | simulated gastric fluid | 15 min, pH 1, 37 °C, acidic | solubility | 0.0023 µg/mL (≈ 0.00525 µM) |
| CN1CCN(c2cccc(-c3ccc4ncnc(Nc5ccc(Cl)c(Cl)c5)c4c3)c2)CC1 | – | aqueous buffer | pH 7.4, 25 °C | thermodynamic solubility | < 1.7 µM |
| N#Cc1ccc(C[C@H](NC(=O)Nc2ccc(F)cc2)C(=O)N2CCc3ccccc32)cc1 | – | aqueous buffer | 2 h, pH 7.4, 37 °C | kinetic solubility | 10.5 µM (≈ 4.5 µg/mL) |
| CCCCCCCCCCCCCCCC(=O)NCCO | – | water | 12 h, 37 °C | thermodynamic solubility | < 16 µg/mL |
| CCN(CC)CCNC(=O)c1cc(S(C)(=O)=O)ccc1OC | – | PBS | 2 h, pH 7.4, 25 °C | kinetic solubility | 394 µM (≈ 129 µg/mL) |
| N#Cc1ccc(C[C@H](Nc2nnc(-c3ccc(Br)cc3)o2)C(=O)N2CCc3ccccc32)cc1 | – | aqueous buffer | 2 h, pH 7.4, 37 °C | kinetic solubility | 1.8 µM (≈ 0.926 µg/mL) |
| FC(F)(F)c1cc(Nc2ncnc3ccc(-c4cccc(N5CCOCC5)c4)cc23)ccc1Cl | – | aqueous buffer | pH 7.4, 25 °C | thermodynamic solubility | < 0.7 µM |
| Cc1ccccc1CN1C(=O)C2=C(CCN(Cc3ccccc3)C2)N2CCN=C12 | shake flask | aqueous buffer | pH 6 | solubility | 260 µg/mL (≈ 673 µM) |
| Fc1ccccc1Nc1nc(-c2ccncc2)nc2c1CNCC2 | – | PBS | 24 h, pH 7.4 | kinetic solubility | > 250 µM |
| Cc1nccn1CC1CCc2c(c3ccccc3n2C)C1=O (stereo not drawn) | – | PBS | 2 h, pH 7.4, 25 °C | kinetic solubility | 110 µM (≈ 32.3 µg/mL) |
| C=CCn1c(=O)c2cnc(Nc3ccc(N4CCN(C)CC4)cc3)nc2n1-c1ccc2c(n1)[C@@](O)(CC)CC2 | – | PBS | pH 7.4 | thermodynamic solubility | 2130 µM |
